Reference: the EternaBench riboswitch data

Tested on: MS2 coat protein
Assay: apparent Kd, MS2 coat protein; higher = weaker binding; RNA-MaP array; FMN 200 µM where present
In short: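 Stalled E. coli RNA polymerase transcribed each design on Illumina sequencing-chip clusters. The clusters were titrated with SNAP-549-labelled MS2 coat protein, starting at 0.7 or 1.5 nM and doubling up to 3 µM, first without ligand and then with constant ligand, in 100 mM Tris-HCl pH 7.5, 80 mM KCl, 4 mM MgCl2, BSA, DTT, yeast tRNA and Tween-20. Green signal was normalised to red-channel RNA signal and to the control-cluster median Fmax. The apparent Kd is the median of filtered binding-curve fits made for each cluster.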

[1] = ligand present: flavin mononucleotide, designed as: ON switch for flavin mononucleotide
[2] = designed as: OFF switch for flavin mononucleotide, no ligand
[3] = ligand present: flavin mononucleotide, designed as: OFF switch for flavin mononucleotide
[4] = designed as: ON switch for flavin mononucleotide, no ligand

Sequence | apparent Kd [1] | apparent Kd [2] | apparent Kd [3] | apparent Kd [4]
GUAGCAUGAUUAGGAUAUUCAGCGAAUAGAUUGACAUGAGGAUCACCCAUGUGGCGAAAGCCGAGGGAGAAGGGAUGAUGCUAC | 47.4 nM | – | – | –
GGCGGGAAUGAGAAGGGUCACAUGAGGAUCACCCAUGUGCUCUUCGCCGUGACAGGAUAUCAUCGCCGCCAGGUUAGAUUUUUG | – | 7.83 nM | 30.9 nM | –
AAUAAACUCACAGGAUAUAGCAUAGGUCGCGUGAACUUACAGGCGACGAUGCUAGAAGGGUGACCACAUGAGGAUCACCCAUGU | 172 nM | – | – | 892 nM
AACAAGAGGAUCACCCAUGUAACAUGAGGAUCACCCAUGUUUAAGGAUAUGUACAUGAUACAUGUACAGAAGGUGGAUUGGACU | – | 26.2 nM | 27.2 nM | –
CUUAUGUCAGGAUAUCAGUAGUAAAAAAAAAAAAUUACUACUGAGAAGGGACAUGAGGAUCACCCAUGUCCAUU | – | 30.9 nM | 31.2 nM | –
AUGUUACAUGAGGAUCACCCAUGUGAGGAUAUGUGUACUGGUAAAAAAGUGUUUGGCCACAGAAGGCAUUUGGG | – | 50.4 nM | 148 nM | –
AACGCGUCAGGAUAUAGCGUAACUUAGGUAGUACGACCAUACUAGAAGGGACAUGAGGAUCACCCAUGUGGGUA | – | 232 nM | 112 nM | –
CGAUAGGACAGAGGAUAUACGUGCUAGAGAUACUAGCAAAAUUACAACACAUGAGGAUCACCCAUGUAGAAGGCUGUCCUAUCG | – | 5.04 nM | 6.21 nM | –
GUAGCUAUCGGAGGAUAUUCAUUAAACAUGAGGAUCACCCAUGUUAAAUUGGGAGAAGGCCGAUAGCUACAAGAGCGAAAGCUC | 5.45 nM | – | – | 7.16 nM
AAUAUGAGCUGGAAUAACCUCAAAACAUGAGGAUCACCCAUGUAGGAUAUCAGCACGAUAAGUGCUGAGAAGGACAACCAGCUC | – | 13.9 nM | 18.1 nM | –
CACGUCCACACAGGAUAUGCUGGACUUUGUCCAGCAGAAGGGUGAAAACAUGAGGAUCACCCAUGUAGGACGUGUAUAUUUAAU | 43 nM | – | – | 488 nM
GCAGCUAAUGCAGGAUAUCAGCACGUGUAGUGCUGAGAAGGGCACAUGAGGAUCACCCAUGUGAUCAAUCAAUGUUAAUGCUGC | – | 9.43 nM | 38.3 nM | –
UGGUACAUGGGAGGAUAUCCUCAAGAACAUGAGGAUCACCCAUGUAAUUAUAAGCCGAAAGGCAUGGAGAAGGCCCAUGUACCU | 16 nM | – | – | 66.4 nM
CCGGCGUCAGGAUAUCCAAUAUAUGACAUGAGGAUCACCCAUGUUUCCACUCGUACCUCCGGAGAAGGGACGAAUA | – | 28.1 nM | 24.5 nM | –
GGUCCAUUAUGAGGAUAUGGCACCUUAUUGGUGCCAGAAGGCAUGUCUAUAGACAUGAGGAUCACCCAUGUAUUAAUUUGGACC | 41.4 nM | – | – | 360 nM
AUCUCAGGACGAGGAUAUCAAUACAUGAGGAUCACCCAUGUAUGAUUACUGUGAUCCUUCAAGGCUGAGAAGGCGUCCCAAAUG | – | 12.2 nM | 27 nM | –
AGCUACGUUUCGUAGCAGCUAGGUGAGGAUAUCCUUUACAUGAGGAUCACCCAUGUAUAGCCAUGGGAGAAGGCGCCUAGAAAG | 16.9 nM | – | – | 181 nM
GGCCUGUUAGGAUAUUAGUAGUAGUCAGAAUAGACUAUUACUGAGAAGGGACAUGAGGAUCACCCAUGUUGGCC | – | 17.5 nM | 19.9 nM | –
AGGGUGUCGCUCAAUAACAUGAGGAUCACCCAUGUGCAUUAGAGAAGGGACCCGGGCGCGUGGAGUCAGGAUAUCUAUCUGCCA | – | 34.4 nM | 30 nM | –
GUGCUACAGCUGCGCACGAGACAUGAGGAUCACCCAUGUGACAGAAGGGACUUGUUAAAGGUAGGUCAGGAUAUGUCUUAAAAG | 44.2 nM | – | – | 148 nM
GGAUAGGACAGAGGAUAUACGUGCUAGAGAUACUAGCAAGAUUUCCUCACAUGAGGAUCACCCAUGUAGAAGGCUGUCCUAUCG | – | 13.2 nM | 348 nM | –
AAUUCACAUGAGGAUCACCCAUGUCAGGAUAUGCUGACGCGGGUUUCGGUGCGUGUUGGCAGAAGGGACAGCUA | – | 193 nM | 204 nM | –
UGAUAGGACAGAGGAUAUGCCGAUAGGAUCUACUAUCGAAGAAUCCUCACAUGAGGAUCACCCAUGUAGAAGGCUGUUCUAUCU | – | 8.18 nM | 33 nM | –
GGAGACCUCACAGGAUAUGCUGGACUUUGUCCAGCAGAAGGGUGAAACAUGAGGAUCACCCAUGUAAUGGUCUCCAAAUUUAAU | 55.6 nM | – | – | 1030 nM
AAGGAGUCAGGAUAUGCUGCUCGUCACUUGCGUGAUGAGUAGCAGAAGGGACAUGAGGAUCACCCAUGUAAAAA | – | 56.9 nM | 55.8 nM | –
CCAUGUUAGCAGGAUAUGCAAUUAUUCUUUUACGCAGAAGGGCUUACAUGAGGAUCACCCAUGUAACAUUUCAU | – | 18.4 nM | 77.8 nM | –
ACAUUUUAUGCAGGAUAUUGACAUAUAUUUAAACAAGAAGGGCAUUACAUGAGGAUCACCCAUGUUAUAUUGGUAUAUAAGUUC | – | 17.4 nM | 14.8 nM | –
GGAGCAGGGUGAGGAUAUGUAAAAUUCGAAAGGACAGAAGGCACUUAACCAACAUGAGGAUCACCCAUGUAGGCGACGGCACCA | 21.8 nM | – | – | 30 nM

Sequence | apparent Kd [1] | apparent Kd [2] | apparent Kd [3] | apparent Kd [4]
AACAGACAUGAGGAUCACCCAUGUGAAAACGUACAAGGAUAUGUGUGGAAACCGUACUAUACAGAAGGUGUCUGUC | 72.5 nM | – | – | 41.3 nM
CACCGUAACAGAGGAUAUCAAACAUGAGGAUCACCCAUGUAAUAAAUGAGAAUUUCGAAUGUACCUGAGAAGGCUGAAACCGGC | – | 35.6 nM | 41.1 nM | –
GAGUGACAUGAGGAUCACCCAUGUGAGGAUAUCGGACGGACCAAAUUAACAAUUUUUGCGAGAAGGCACAUCGG | – | 59.5 nM | 72.4 nM | –
GGAUGUGUGUAAGGAUAUGCAUCACUGAGAAAUUUAGUGAGGAAGAUCACAUGAGGAUCACCCAUGUAGAAGGUACACACGUGG | – | 10.8 nM | 52.7 nM | –
UAAAUGUGAGGAUAUCAGGUGUGCUAGAAUACUGGUACAUCUGAGAAGGCACAUGAGGAUCACCCAUGUUCCUU | – | 16.4 nM | 41 nM | –
GUCAGCUCGUGAGGAUAUACAACACUGCUGCGGCAGUGUAUUAAGAUCACAUGAGGAUCACCCAUGUAGAAGGCACGAGCUGAU | – | 13.7 nM | 262 nM | –
AUUAUUUAUAGUUAUUGGUAAUUGACAGAAGGUGAAAGUGUCACAUGAGGAUCACCCAUGUUCUUCAAGGAUAUGUUGGUUUAC | 8.4 nM | – | – | 37.6 nM
GCUGUCGCAUGAGGAUAUGGACAGCUUUGCUGUCCAGAAGGCAUGUCGAUAGACAUGAGGAUCACCCAUGUAGUAAAGACAGCA | 64.6 nM | – | – | 588 nM
AGAUCCUGAGUCAGGAUAUAGAGACGGUAGUCGGGCUAGAAGGGACAUGAGGAUCACCCAUGUGGGUUCGGGCC | – | 14.2 nM | 19.3 nM | –
GGAUGACAAAGUCAUCCAAUUCGAACAUGAGGAUCACCCAUGUAGGAUAUGCUACUCAAAGAGUAGCAGAAGGACAUGUGCUUU | – | 37.7 nM | 167 nM | –
CUGAUUUGCUAGAAGGGUGACAUGAGGAUCACCCAUGUGCGGGCAGACCUAUCUUCAUGCCCGCCACAGGAUAUAGCAAUUCGC | 48.2 nM | – | – | 38.3 nM
AAAAUCAAUUGAGGAUAUUCAUACACUACAUACGGAGAAGGCAAACAAUCAUGAGGACAUGAGGAUCACCCAUGUUGUGACCAU | 16.3 nM | – | – | 22.3 nM
GGAAAACAUGAGGAUCACCCAUGUAAGGAUAUGCAAAAGGAUAUAGAAGGAAAAAAAAGCAGAAGGUACAAAGG | – | 39.9 nM | 74.8 nM | –
UUGCCUCAGAACAUGAGGAUCACCCAUGUGCUGCGGGCAACGUAGGAUAUGAUGGUGCAACACCAUCAGAAGGAUGAUGGUACC | 5.45 nM | – | – | 5.62 nM
AGUAGAUCAGGAUAUACAUGAAAGAUCAAAAUGUCCAAUCUACAUGAGGAUCACCCAUGUAGAAGGGAUCUACA | – | 17.1 nM | 23 nM | –
GCAACGCCUGACAUGAGGAUCACCCAUGUUAGAUUGUUAUGUCAGGAUAUAGUCUAGAAACUAGACUAGAAGGGAUAUGUUGCU | 161 nM | – | – | 1010 nM
AAAACAUGAGGAUCACCCAUGUUAAGAUCGGUUAAUAGAAGUGAGGAUAUACGAAGUUAAAGCUGGUAGAAGGCACUGGGUACA | 26.5 nM | – | – | 29.2 nM
AAAACUGGAGGAUAUACAUGAGGAUCACCCAUGUGUGGGUAUACUGUGUCGGCGUCAGGUAGAAGGCCACAAAA | – | 108 nM | 88.7 nM | –
GACGUCGGAAGUCGACGCCACUACAAGGAUAUGCACAUGAGGAUCACCCAUGUUACGAAAUCGUAGCAGAAGGUGUAGUCGUCU | 24 nM | – | – | 245 nM
AAUUAGGUCACAGGAUAUACAACAUCCAAUGCUGUAGAAGGGUGUCACAAUCAUAGCUGACAUGAGGAUCACCCAUGUAUCCAC | 106 nM | – | – | 202 nM
GUAGCAUUAUAAGGAUAUUCAUACCGGAAACGGACAUGAGGAUCACCCAUGUGGCGAAAGCCUUGGGAGAAGGUAUUGUGCUAC | 24.6 nM | – | – | 402 nM
CUUUAGUGAGGAUAUGUGGCUUCGAUCGUGAGAUCGAGGCUACAGAAGGCACAUGAGGAUCACCCAUGUUCCUA | – | 16.6 nM | 59.4 nM | –
CAGCGAAAGCUGAAUCUGUAGAGAGAGGAUAUACAAGAUAUCAUCCAUACAUGAGGAUCACCCAUGUAGAAGGCUCUCUACAGU | – | 5.03 nM | 7.23 nM | –
CUAAUGUGAGGAUAUGGUGUUGAUCACAGGAAGGAGAUUCUCCAGAAGGCACAUGAGGAUCACCCAUGUAGUGA | – | 163 nM | 142 nM | –
GGACAUUUACAGAAGGGCAAGUUAGAUAGUGAAUAUUUAGAUCUGACUUGCAGGAUAUGUUGAACAUGAGGAUCACCCAUGUCC | 10.8 nM | – | – | 13.7 nM
UUUUAGCGAGGAUAUACAUUUUUUUUAUUAUCCUCAUUAUUACAUGAGGAUCACCCAUGUAGAAGGCGCAUUUU | – | 41 nM | 139 nM | –
CCCAGGUCAUCUCCCGGGAACAACAUGAGGAUCACCCAUGUCUAGGAUAUCCACCAGUCAAUAAAGGAGAAGGAGACGGUGGUU | – | 29.3 nM | 31.9 nM | –
